Compound activity deposited in PubChem by Columbia University Molecular Screening Center.
The sample as a whole holds a higher share of hits than the screen did.
Insulin prom act: TRM-6 insulin promoter activation; TRM-6 cells, insulin promoter eGFP reporter, imaging; plate-scaled: unstimulated 0, stimulated control 100; activation, % at 2 µM; actives 0.81% (n = 130,000); AID 1296;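 active means activation at 2 µM above a set limit, confirmed on inspection of the cell images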;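 further: share of cells whose green reporter signal exceeds an intensity cutoff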
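Test system: human fetal islet-derived TRM-6 cells with tamoxifen-inducible insulin promoter–eGFP reporter. Compound dosing: 2 µM final, single concentration. Incubation: tamoxifen pre-incubation 15 h overnight, then compound exposure 48 h at 37 °C. Signal: fixed-cell fluorescence microscopy, eGFP plus Hoechst.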
* marks the source's active call; other numbers are inactive results; [ ] = another dose, or the depositor's remark.

SMILES	Insulin prom act
CCOC(=O)c1nn(-c2ccccc2)c2nc(-c3ccc(OC)cc3)c(C#N)c(=O)n12	7
COC(=O)C1CN(S(=O)(=O)c2ccc(C)cc2)CCN1S(=O)(=O)c1ccc(C)cc1 (configuration not stated)	136*
CC(C)[C@H](NC(=O)c1ccc(C(C)(C)C)cc1)C(=O)Nc1nnc(C2CC2)s1	-5
COc1ccc(NC(=O)/C=C/c2ccccc2)c([N+](=O)[O-])c1	-9
COc1ccc(C(=O)Nc2cc(C(C)=O)c(/C=C/N(C)C)oc2=O)cc1	-3
CC(=O)Nc1ccc(S(=O)(=O)NNC(=O)c2cccc(Cl)c2)cc1	-9
N=c1oc2c3c4c(cc2cc1C(=O)Nc1ccccc1)CCCN4CCC3	900*
Cc1ccc(SC(C)C(=O)Nc2ncn[nH]2)cc1 (configuration not stated)	8
Nc1nc2nc(-c3ccc(OCc4ccccc4)cc3)cc(C(F)(F)F)n2n1	-3
c1ccc(SSc2ccccc2)cc1	0
COC(=O)c1c(NC(=O)CSc2nnnn2-c2ccccc2)sc2c1CCCC2	3
COCc1cc(C)nc(N2CCc3ccccc32)c1C#N	0
Cc1ccc(C(=O)OCC2OC3OC(C)(C)OC3C2O)cc1 (configuration not stated)	10
CCOc1cccc(C(=O)NC(=S)NCc2cccnc2)c1	-7
O=C(Nc1ccc(Oc2ccc(C(F)(F)F)cn2)c(Cl)c1)C1CC1	8
CCN1/C(=C/c2ccc3cc(C)ccc3[n+]2CC)Sc2ccccc21	170
O=C(c1ccccc1)c1nc[nH]c1C(=O)Nc1ccccc1	3
Cc1ccccc1CN1CCN(S(C)(=O)=O)CC1	444*
CC(C)(C)n1nnnc1CN1CCN(C(c2ccccc2)c2ccccc2)CC1	-7
O=C(Nc1cccc(-c2cnc3ccccc3n2)c1)c1cccc(NC(=O)c2ccco2)c1	7
O=C(c1ccco1)N(CCC(c1ccccc1)c1ccco1)Cc1ccccc1 (configuration not stated)	7
CCn1c(=O)n(CC)c2cc(S(N)(=O)=O)c(C)cc21	525*
COc1ccc(-n2c(Cc3cc(=O)[nH]c(=O)[nH]3)nnc2SCC(=O)Nc2cc(C(F)(F)F)ccc2Cl)cc1	255*
O=S(=O)(c1cc(F)cc(F)c1)N1CCN(c2ncccn2)CC1	-7
Cc1c(NC(N)=O)c(=O)n(-c2ccccc2)n1C	248*
SMILES	Insulin prom act
Cc1cccc(C)c1NC(=O)C1(NC(=O)C2CCCN2C(=O)OC(C)(C)C)CCCCC1 (configuration not stated)	171*
Cc1nnc(SCC2CCCO2)n1-c1ccccc1 (configuration not stated)	8
Cc1cc(C)c(Cn2c(=O)n(CCCC(=O)NCc3ccco3)c(=O)c3ccccc32)c(C)c1	-5
CN(C)S(=O)(=O)c1ccc(C(=O)Nc2ccc(CN3CCCC3)cc2)cc1	6
Cc1ccc(C2C(C#N)=C(N)SC(N)=C2C#N)cc1	121*
Fc1ccccc1/C=N/NC(=S)Nc1ccc(Cl)cc1Cl	114
CN(C)c1ccc(CNn2cnnc2SCc2ccc(F)cc2)cc1	-6
COc1ccc(NC(=O)C2CCCN2S(=O)(=O)c2ccc(C)cc2)cc1 (configuration not stated)	0
CCC(=O)c1c[nH]c(C(=O)NCCCn2ccnc2)c1	-4
O=C1CCc2nc3sc4c(c3c(=O)n2N1)CCCC4	412*
Cc1cc(Br)c(NC(=O)CCl)c(Br)c1	3
COc1ccc(C2=C(SC)CC2=NC(C)(C)C)cc1	6
CCOC(=O)c1cc2ccccc2n1CCN(CC)CC	78*
CC(=O)N[C@@H](C)C(=O)OC(C)C(=O)Nc1cccc([N+](=O)[O-])c1 (some centres not stated)	392*
CCCn1c(SCC(=O)c2cc(C)ccc2C)n[nH]c1=O	100*
CC(c1ccccc1)N1CC(C(=O)N2CCN(c3ccc(F)cc3)CC2)CC1=O (configuration not stated)	0
O=C(Cn1cccc1C(=O)c1ccccc1)NCCC1=CCCCC1	0
O=C(NNc1cccc(Cl)n1)c1ccc(Cl)cc1Cl	9
COc1ccc(C(=O)OC/C(O)=C(\C#N)c2nc3ccccc3[nH]2)cc1S(=O)(=O)N1CCOCC1	-8
O=C(Oc1cc(-c2ccccc2)no1)c1ccc(Cl)cc1	-3
CC(NC(=S)Nc1c(Br)cccc1OC(F)F)C(C)(C)C (configuration not stated)	-3
O=C(NCc1cccnc1)c1noc2c1CCCC2	3
CC(C)CNC(=O)CO/N=C/c1ccccc1Cl	108
CCOC(=O)/C=C1\NC(C)(C)Cc2cc(OC)c(OC)cc21	-72
Cc1c(C(=O)OC(C)C)sc(NC(=O)C2CCCO2)c1C(=O)OC(C)C (configuration not stated)	3
SMILES	Insulin prom act
Cc1ccc(C(=O)Nc2cccc(C(=O)NCc3ccco3)c2)cc1	8
CCOc1ccccc1C(=O)N1c2ccccc2Sc2ccccc21	100*
Fc1ccc(COc2ccc(Cl)cc2/C=N/Nc2nc(N3CCCC3)nc(N3CCCC3)n2)cc1	658*
Cc1cc(=O)[nH]c(N2CCc3ccccc3C2)n1	-100
O=C(CCCN1C(=O)CCC1=O)Nc1ccc2c(c1)OCCO2	118
Cc1cc(/C=C2/SC(=S)N(c3ccc([N+](=O)[O-])cc3)C2=O)c(C)n1-c1cccnc1	119
O=C(NCC1OCCc2ccccc21)c1ccc(NC(=O)c2ccc(Cl)cc2)cc1 (configuration not stated)	-6
Cn1nc(C(=O)NCc2ccc(F)cc2)c2ccccc2c1=O	60
CCCC(=O)Nc1ccc(N2CCN(C(=O)c3ccccc3C)CC2)cc1	444*
Cc1ccc(-n2[nH]c(C)c(C=Nc3ccc(Br)cn3)c2=O)cc1	119
CN1CCN(C2=CC3=CC(=C(C#N)C#N)CCC3CC2)CC1 (configuration not stated)	641*
COc1ccc(Br)cc1CNC(=O)C1CCN(S(=O)(=O)N2CCCCC2)CC1	169*
Cc1[nH]c2ccccc2c1CCN(Cc1cccnc1)C(=S)Nc1ccc(F)cc1	0
CC1(C)CC(=O)C2=C(C1)Nc1cc3c(cc1C2c1ccc(F)cc1)OCO3 (configuration not stated)	100*
Cc1cccc(-n2nnc3c(=O)n(CC(=O)Nc4cc(C)on4)cnc32)c1	0
CCOc1cc(/C=N/NC(=S)Nc2ccccc2C(F)(F)F)ccc1OCC(=O)N1CCOCC1	-7
CCCn1c(SCC(=O)c2c[nH]c3ccccc23)nnc1-c1ccncc1	-9
COc1ccccc1/C=C1\CCCC2=C1Nc1nnnn1C2c1ccccc1OC (configuration not stated)	-80
CCCCN(CC)CCCNC(=O)C1CCN(c2ncnc3c2sc2cccc(F)c23)CC1	7
CC(CC(=O)Nc1nncs1)c1ccccc1 (configuration not stated)	0
CNc1cncc(C(=O)O)c1	6
Cc1ccc(S(=O)(=O)CC(C)N2CCN(C3CCCCC3)CC2)cc1 (configuration not stated)	103
Cc1cc(C)n2nc(C(=O)Nc3ccc4c(c3)CCC4)nc2n1	-5
O=C(CSc1ccc(Cl)cc1)Nc1ccc(-c2nc3ccccc3[nH]2)cc1	-2
O=C(NCCCn1ccnc1)C(=O)NCC1OCCN1S(=O)(=O)c1ccc(Br)cc1 (configuration not stated)	0
